Experimental data published in ChEMBL document CHEMBL4680159, “Novel modified leucine and phenylalanine dipeptides modulate viability and attachment of cancer cells” (2020).
Activity calls are given as the source filed them. No cut-off for these calls is given here.

Key:
[1] = tested on: K562; assay: Antiproliferative activity against human K562 cells assessed as growth inhibition measured after 72 hrs by calcein AM dye-based fluorescence assay; format: functional
Procedure, shortened: (§1)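 Cells exposed to three-fold compound dilutions in triplicate for 72 h. Calcein AM then added and live-cell fluorescence read at 485/538 nm (ex/em). GI50 taken from dose-response curves. Values from at least triplicate measurements.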

[2] = tested on: CCRF-CEM; assay: Antiproliferative activity against human CEM cells assessed as growth inhibition measured after 72 hrs by calcein AM dye-based fluorescence assay; format: functional; procedure, shortened: as §1
[3] = tested on: HCT-116; assay: Antiproliferative activity against human HCT116 cells assessed as growth inhibition measured after 72 hrs by calcein AM dye-based fluorescence assay; format: functional; procedure, shortened: as §1
[4] = tested on: G-361; assay: Antiproliferative activity against human G361 cells assessed as growth inhibition measured after 72 hrs by calcein AM dye-based fluorescence assay; format: functional; procedure, shortened: as §1
[5] = tested on: MCF7; assay: Antiproliferative activity against human MCF7 cells assessed as growth inhibition measured after 72 hrs by calcein AM dye-based fluorescence assay; format: functional; procedure, shortened: as §1
[6] = tested on: HCT-116; assay: Antiproliferative activity against human HCT-116 cells assessed as increase in cell death at 25 uM measured after 24 hrs by IncuCyte live-cell imaging analysis; format: functional, cell-based
Procedure, shortened: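 HCT-116 cells plated at 10 000 cells/well and exposed to compounds at 25 µM for 24 h. Cell membrane integrity/death followed in real time by live-cell imaging with a Cytotox Red reagent.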

| Structure (SMILES) | GI50 [1] [µM] | GI50 [2] [µM] | GI50 [3] [µM] | GI50 [4] [µM] | GI50 [5] [µM] | Activity [6] |
| --- | --- | --- | --- | --- | --- | --- |
| COc1ccc(NC(=O)[C@H](CC(C)C)NC(=O)[C@H](CC(C)C)NC(=O)c2cc(Cl)ccc2O)cc1 | 51 | 23.3 | – | – | – | – |
| CC(C)C[C@H](NC(=O)c1cc(Cl)ccc1OCc1ccccc1)C(=O)Nc1ccc(C(F)(F)F)cc1 | > 50 | 35.4 | – | – | – | – |
| CC(C)C[C@H](NC(=O)c1cc(Cl)ccc1O)C(=O)N[C@@H](CC(C)C)C(=O)NC1CCCCC1 | 55.7 | 38.2 | – | – | – | – |
| CC(C)C[C@H](NC(=O)c1cc(Cl)ccc1OCc1ccccc1)C(=O)N[C@@H](CC(C)C)C(=O)Nc1ccccc1 | 71.2 | 48.9 | – | – | – | – |
| CC(C)C[C@H](NC(=O)c1cc(Cl)ccc1OCc1ccccc1)C(=O)N[C@@H](CC(C)C)C(=O)Nc1ccc(C(F)(F)F)cc1 | 74.6 | 59.9 | – | – | – | – |
| CC(C)C[C@H](NC(=O)c1cc(Cl)ccc1OCc1ccccc1)C(=O)N[C@@H](CC(C)C)C(=O)N1CCOCC1 | 21 | 20.1 | – | – | – | – |
| Cc1ccc(NC(=O)[C@H](CC(C)C)NC(=O)[C@H](CC(C)C)NC(=O)c2cc(Cl)ccc2O)cc1 | 30.7 | 13.2 | – | – | – | – |
| O=C(N[C@@H](Cc1ccccc1)C(=O)N[C@@H](Cc1ccccc1)C(=O)Nc1ccc(C(F)(F)F)cc1)c1cc(Cl)ccc1O | 5.1 | 4.7 | 4.5 | 5.1 | 5.6 | – |
| CC(C)C[C@H](NC(=O)c1cc(Cl)ccc1O)C(=O)N[C@@H](CC(C)C)C(=O)Nc1nccs1 | 31.1 | 19.7 | – | – | – | – |
| Cc1ccc(NC(=O)[C@H](CC(C)C)NC(=O)[C@H](CC(C)C)NC(=O)c2cc(Cl)ccc2OCc2ccccc2)cc1 | 87.7 | 52.8 | – | – | – | – |
| CC(C)C[C@H](NC(=O)c1cc(Cl)ccc1O)C(=O)Nc1ccc(C(F)(F)F)cc1 | 5 | 5 | – | – | – | – |
| O=C(N[C@@H](Cc1ccccc1)C(=O)N[C@@H](Cc1ccccc1)C(=O)Nc1ccc(Cl)c(Cl)c1)c1cc(Cl)ccc1OCc1ccccc1 | 9.9 | 32.8 | – | – | – | – |
| O=C(N[C@@H](Cc1ccccc1)C(=O)Nc1ccc(C(F)(F)F)cc1)c1cc(Cl)ccc1OCc1ccccc1 | > 50 | 31.5 | – | – | – | – |
| CC(C)C[C@H](NC(=O)c1cc(Cl)ccc1O)C(=O)N[C@@H](CC(C)C)C(=O)Nc1ccc(C(F)(F)F)cc1 | 7.5 | 6.2 | 5.8 | 11.5 | 5.3 | – |
| O=C(N[C@@H](Cc1ccccc1)C(=O)N[C@@H](Cc1ccccc1)C(=O)Nc1ccc(Cl)c(Cl)c1)c1cc(Cl)ccc1O | 5.8 | 3.1 | 3 | 4.5 | 5.2 | – |
| CC(C)C[C@H](NC(=O)c1cc(Cl)ccc1O)C(=O)N[C@@H](CC(C)C)C(=O)N1CCOCC1 | > 50 | 54.9 | – | – | – | – |
| CC(C)C[C@H](NC(=O)c1cc(Cl)ccc1OCc1ccccc1)C(=O)N[C@@H](CC(C)C)C(=O)Nc1ccc(Cl)c(Cl)c1 | > 100 | 56.4 | – | – | – | – |
| CC(C)C[C@H](NC(=O)c1cc(Cl)ccc1OCc1ccccc1)C(=O)N[C@@H](Cc1ccccc1)C(=O)Nc1ccc(Cl)c(Cl)c1 | 57.5 | 45.4 | – | – | – | – |
| O=C(N[C@@H](Cc1ccccc1)C(=O)N[C@@H](Cc1ccccc1)C(=O)Nc1ccc(C(F)(F)F)cc1)c1cc(Cl)ccc1OCc1ccccc1 | 12.7 | 11.3 | – | – | – | – |
| CC(C)C[C@H](NC(=O)c1cc(Cl)ccc1O)C(=O)N[C@@H](CC(C)C)C(=O)Nc1ccccc1 | 20.1 | 10.2 | – | – | – | – |
| CC(C)C[C@H](NC(=O)c1cc(Cl)ccc1OCc1ccccc1)C(=O)N[C@@H](CC(C)C)C(=O)NC1CCCCC1 | 19.8 | 9.8 | – | – | – | – |
| O=C(N[C@@H](Cc1ccccc1)C(=O)Nc1ccc(C(F)(F)F)cc1)c1cc(Cl)ccc1O | 5.2 | 4.5 | – | – | – | – |
| COc1ccc(NC(=O)[C@H](CC(C)C)NC(=O)[C@H](CC(C)C)NC(=O)c2cc(Cl)ccc2OCc2ccccc2)cc1 | 68.3 | 53.2 | – | – | – | – |
| CC(C)C[C@H](NC(=O)c1cc(Cl)ccc1O)C(=O)N[C@@H](CC(C)C)C(=O)Nc1ccc(Cl)c(Cl)c1 | 3.2 | 2.6 | 4 | 5.2 | 4.1 | inactive |
